Experimental findings from ChEMBL document CHEMBL2331489, “Novel cinnoline-based inhibitors of LRRK2 kinase activity” (Bioorg Med Chem Lett, 2013) are described below.

Data set [1] concerns the target T1, Leucine-rich repeat serine/threonine-protein kinase 2 (Homo sapiens, UniProt Q5S007, G2019S). In words: Inhibition of GST-tagged LRRK2 G2019S mutant (970 to 2527 amino acid residues) (unknown origin) assessed as inhibition of biotinylated-LRRKtide phosphorylation by HTRF assay in presence of ATP. For orientation: In TR-FRET formats the signal depends on donor and acceptor labels being close together.

Data set [2] concerns the target Leucine-rich repeat serine/threonine-protein kinase 2 (Homo sapiens, UniProt Q5S007). In words: Inhibition of wild type GST-tagged LRRK2 (970 to 2527 amino acid residues) (unknown origin) assessed as inhibition of biotinylated-LRRKtide phosphorylation by HTRF assay in presence of ATP.
Data set [3] deals with Brain. In words: Drug uptake in Mdr1(a/b) knock out and P-gp competent FVB mouse brain at 1 mg/kg, iv at 5 mins. Format: ADME, organism-based. The arrangement: dose 1 mg/kg, route intravenous. The following applies: in vivo. The method, boiled down: (§1)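 FVB mice, both Mdr1a/b (-/-) and P-gp-competent wild-type, were given a single 1 mg/kg IV dose. Brain and plasma concentrations were measured 5 min after dosing. Brain uptake was expressed as the brain-to-plasma concentration ratio (Kp). In vivo P-gp efflux was assessed by comparing the knockout and wild-type strains.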

The target of data set [4] is ATP-dependent translocase ABCB1 (Homo sapiens, UniProt P08183). In words: Inhibition of MDR1 (unknown origin) transfected in MDCK cells. Type of data set: cell-based.
In data set [5] the test system is Mus musculus. In words: Inhibition of P-gp in Mdr1(a/b) knock out and P-gp competent FVB mouse at 1 mg/kg, iv. Type of data set: functional, organism-based. The arrangement: dose 1 mg/kg. The method in brief: as §1
The nature of data set [6]: Ratio of drug level in brain to plasma in Mdr1(a/b) knock out and P-gp competent FVB mouse at 1 mg/kg, iv at 5 mins. Also on record: dose 1 mg/kg, route intravenous. The following applies: read-out: BPR. Type of data set: ADME, organism-based. The method, boiled down:
as §1

The target in data set [7] is T1, Leucine-rich repeat serine/threonine-protein kinase 2. In words: Inhibition of LRRK2 G2019S mutant (unknown origin) transfected in HEK293 cells assessed as inhibition of S935 phosphorylation. Format: cell-based.
In data set [8] the target is Platelet-derived growth factor receptor alpha (Homo sapiens, UniProt P16234). In words: Inhibition of PDGFRalpha (unknown origin) by TR-FRET assay in presence of ATP.
The target of data set [9] is Macrophage colony-stimulating factor 1 receptor (Homo sapiens, UniProt P07333). In words: Inhibition of CSF1R (unknown origin) by TR-FRET assay in presence of ATP.

Each structure is given as a SMILES string. Active and inactive are the calls of the source. No cut-off for these calls is given here.

T1 sequence (Q5S007 whole entry G2019S, the tested form may be a part): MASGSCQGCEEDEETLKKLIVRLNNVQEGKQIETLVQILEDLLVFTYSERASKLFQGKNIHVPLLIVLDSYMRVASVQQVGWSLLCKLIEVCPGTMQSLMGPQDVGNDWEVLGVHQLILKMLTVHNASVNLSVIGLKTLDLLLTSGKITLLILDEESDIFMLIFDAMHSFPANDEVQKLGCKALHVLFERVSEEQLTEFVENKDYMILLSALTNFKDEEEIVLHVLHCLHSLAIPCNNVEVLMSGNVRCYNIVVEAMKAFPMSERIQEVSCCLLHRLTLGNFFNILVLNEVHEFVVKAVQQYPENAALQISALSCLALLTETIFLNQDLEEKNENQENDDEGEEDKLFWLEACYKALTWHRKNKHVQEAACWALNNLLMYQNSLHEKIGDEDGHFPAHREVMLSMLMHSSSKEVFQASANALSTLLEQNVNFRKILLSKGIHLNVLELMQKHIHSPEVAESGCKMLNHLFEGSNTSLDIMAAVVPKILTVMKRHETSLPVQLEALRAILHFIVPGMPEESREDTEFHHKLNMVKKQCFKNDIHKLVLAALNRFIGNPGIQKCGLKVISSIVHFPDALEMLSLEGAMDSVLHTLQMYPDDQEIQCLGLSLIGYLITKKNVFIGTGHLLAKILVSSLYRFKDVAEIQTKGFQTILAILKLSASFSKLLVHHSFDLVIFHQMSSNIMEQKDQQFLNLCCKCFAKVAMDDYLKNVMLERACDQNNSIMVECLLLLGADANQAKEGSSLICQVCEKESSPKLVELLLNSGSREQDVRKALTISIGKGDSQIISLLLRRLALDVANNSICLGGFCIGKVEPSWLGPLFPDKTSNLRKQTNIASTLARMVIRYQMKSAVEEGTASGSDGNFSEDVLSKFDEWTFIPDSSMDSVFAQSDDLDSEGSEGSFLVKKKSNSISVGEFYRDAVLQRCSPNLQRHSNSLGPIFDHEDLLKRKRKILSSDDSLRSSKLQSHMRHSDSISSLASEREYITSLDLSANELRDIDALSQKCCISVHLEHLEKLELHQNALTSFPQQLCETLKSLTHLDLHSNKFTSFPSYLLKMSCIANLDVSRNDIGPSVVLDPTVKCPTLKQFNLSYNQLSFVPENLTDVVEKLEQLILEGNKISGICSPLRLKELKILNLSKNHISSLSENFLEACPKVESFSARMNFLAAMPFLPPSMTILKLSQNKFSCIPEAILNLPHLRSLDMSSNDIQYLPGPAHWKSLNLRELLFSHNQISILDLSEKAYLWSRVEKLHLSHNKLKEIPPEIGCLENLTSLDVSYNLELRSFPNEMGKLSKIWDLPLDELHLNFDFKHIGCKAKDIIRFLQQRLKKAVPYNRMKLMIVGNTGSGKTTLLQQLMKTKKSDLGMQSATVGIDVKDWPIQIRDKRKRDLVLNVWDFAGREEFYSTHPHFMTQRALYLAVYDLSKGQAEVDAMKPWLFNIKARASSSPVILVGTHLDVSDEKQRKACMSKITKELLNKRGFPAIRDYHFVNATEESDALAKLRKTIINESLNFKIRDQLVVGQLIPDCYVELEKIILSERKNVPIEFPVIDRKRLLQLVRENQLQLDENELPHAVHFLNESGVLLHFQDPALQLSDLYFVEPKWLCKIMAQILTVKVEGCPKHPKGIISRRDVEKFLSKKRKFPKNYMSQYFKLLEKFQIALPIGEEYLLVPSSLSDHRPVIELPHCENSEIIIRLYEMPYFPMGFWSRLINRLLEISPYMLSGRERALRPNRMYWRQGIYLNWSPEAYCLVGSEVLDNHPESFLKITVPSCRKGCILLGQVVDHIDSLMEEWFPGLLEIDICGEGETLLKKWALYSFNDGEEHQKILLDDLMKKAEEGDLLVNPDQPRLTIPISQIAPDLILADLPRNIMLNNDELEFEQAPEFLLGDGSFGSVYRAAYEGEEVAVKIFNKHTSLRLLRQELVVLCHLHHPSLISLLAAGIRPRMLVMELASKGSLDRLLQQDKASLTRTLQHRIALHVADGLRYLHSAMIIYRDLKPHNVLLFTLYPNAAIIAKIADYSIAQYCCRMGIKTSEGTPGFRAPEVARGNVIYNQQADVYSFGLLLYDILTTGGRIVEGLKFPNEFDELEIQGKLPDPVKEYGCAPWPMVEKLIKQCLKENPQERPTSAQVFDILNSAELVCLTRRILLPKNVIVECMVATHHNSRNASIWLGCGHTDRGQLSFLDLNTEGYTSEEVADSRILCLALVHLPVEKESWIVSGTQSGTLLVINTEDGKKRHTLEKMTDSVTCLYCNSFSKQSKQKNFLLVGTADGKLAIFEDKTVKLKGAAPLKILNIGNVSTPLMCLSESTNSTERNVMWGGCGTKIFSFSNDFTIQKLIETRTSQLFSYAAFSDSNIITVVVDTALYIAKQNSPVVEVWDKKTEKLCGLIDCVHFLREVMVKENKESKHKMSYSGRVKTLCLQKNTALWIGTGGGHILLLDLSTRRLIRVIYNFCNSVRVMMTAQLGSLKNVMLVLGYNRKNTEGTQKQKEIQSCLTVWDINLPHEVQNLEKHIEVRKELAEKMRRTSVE
Sequence of Leucine-rich repeat serine/threonine-protein kinase 2 (Homo sapiens, UniProt Q5S007) (Q5S007 whole entry, the tested form may be a part): as the sequence (Q5S007 whole entry G2019S, the tested form may be a part) above, with S2019G counted along it
Sequence of Macrophage colony-stimulating factor 1 receptor (P07333 whole entry): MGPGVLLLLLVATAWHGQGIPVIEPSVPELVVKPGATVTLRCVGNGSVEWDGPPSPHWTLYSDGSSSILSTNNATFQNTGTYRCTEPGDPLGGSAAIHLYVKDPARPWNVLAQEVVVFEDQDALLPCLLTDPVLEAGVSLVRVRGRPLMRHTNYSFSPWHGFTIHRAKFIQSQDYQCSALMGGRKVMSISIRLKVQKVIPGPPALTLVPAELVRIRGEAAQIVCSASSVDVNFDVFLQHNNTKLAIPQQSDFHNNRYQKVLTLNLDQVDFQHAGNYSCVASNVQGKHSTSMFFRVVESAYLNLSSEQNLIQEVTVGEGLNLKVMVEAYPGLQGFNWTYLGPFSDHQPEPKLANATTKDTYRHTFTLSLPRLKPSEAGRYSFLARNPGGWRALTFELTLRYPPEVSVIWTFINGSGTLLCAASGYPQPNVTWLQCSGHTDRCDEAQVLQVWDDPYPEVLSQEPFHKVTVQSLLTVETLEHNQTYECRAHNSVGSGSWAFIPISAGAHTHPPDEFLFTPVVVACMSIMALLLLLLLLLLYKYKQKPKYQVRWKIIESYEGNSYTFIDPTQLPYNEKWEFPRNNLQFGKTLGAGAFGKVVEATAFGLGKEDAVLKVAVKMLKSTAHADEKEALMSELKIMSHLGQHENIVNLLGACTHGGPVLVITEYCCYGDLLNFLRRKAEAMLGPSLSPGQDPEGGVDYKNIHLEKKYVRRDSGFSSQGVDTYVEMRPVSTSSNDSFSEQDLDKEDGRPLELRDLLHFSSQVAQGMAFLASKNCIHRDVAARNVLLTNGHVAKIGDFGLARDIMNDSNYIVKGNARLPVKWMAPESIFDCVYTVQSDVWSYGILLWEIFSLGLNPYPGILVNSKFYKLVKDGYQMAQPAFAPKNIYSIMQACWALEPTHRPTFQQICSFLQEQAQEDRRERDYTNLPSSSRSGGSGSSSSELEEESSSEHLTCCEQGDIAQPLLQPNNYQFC
Sequence of ATP-dependent translocase ABCB1 (P08183 whole entry): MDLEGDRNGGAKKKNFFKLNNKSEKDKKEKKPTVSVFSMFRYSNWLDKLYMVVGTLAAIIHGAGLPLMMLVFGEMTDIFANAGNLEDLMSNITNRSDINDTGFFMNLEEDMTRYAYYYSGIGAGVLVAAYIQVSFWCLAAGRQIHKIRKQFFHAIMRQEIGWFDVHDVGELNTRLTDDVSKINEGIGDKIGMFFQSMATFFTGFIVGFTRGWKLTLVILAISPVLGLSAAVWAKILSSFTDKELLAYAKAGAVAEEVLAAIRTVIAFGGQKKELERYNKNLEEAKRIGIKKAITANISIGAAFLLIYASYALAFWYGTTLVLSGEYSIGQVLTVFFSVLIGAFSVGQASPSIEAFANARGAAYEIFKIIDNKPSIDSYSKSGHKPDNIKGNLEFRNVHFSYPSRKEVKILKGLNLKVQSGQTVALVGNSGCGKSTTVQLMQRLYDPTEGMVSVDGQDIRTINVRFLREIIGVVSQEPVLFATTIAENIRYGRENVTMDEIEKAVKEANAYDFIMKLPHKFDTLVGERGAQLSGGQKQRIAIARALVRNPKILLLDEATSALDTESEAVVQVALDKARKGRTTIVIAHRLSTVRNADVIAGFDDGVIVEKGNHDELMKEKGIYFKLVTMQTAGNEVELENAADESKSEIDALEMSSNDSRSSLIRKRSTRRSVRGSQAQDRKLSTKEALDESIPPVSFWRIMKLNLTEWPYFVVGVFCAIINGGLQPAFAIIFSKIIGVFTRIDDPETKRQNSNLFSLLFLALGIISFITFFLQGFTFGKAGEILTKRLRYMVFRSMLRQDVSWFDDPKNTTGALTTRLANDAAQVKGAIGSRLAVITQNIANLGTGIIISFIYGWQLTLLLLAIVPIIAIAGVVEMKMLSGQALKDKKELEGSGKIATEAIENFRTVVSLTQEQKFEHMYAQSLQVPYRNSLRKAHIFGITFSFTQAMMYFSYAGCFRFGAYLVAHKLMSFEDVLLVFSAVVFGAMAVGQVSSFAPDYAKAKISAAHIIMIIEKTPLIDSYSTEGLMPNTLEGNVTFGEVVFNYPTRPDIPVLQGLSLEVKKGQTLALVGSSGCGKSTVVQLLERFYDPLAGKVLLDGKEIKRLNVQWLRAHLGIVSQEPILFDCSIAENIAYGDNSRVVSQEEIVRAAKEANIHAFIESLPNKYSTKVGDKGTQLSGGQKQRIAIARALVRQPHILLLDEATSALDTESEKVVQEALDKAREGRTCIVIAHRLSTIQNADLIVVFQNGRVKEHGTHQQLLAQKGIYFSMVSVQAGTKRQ

As usually defined, the IC50 is the point on the concentration scale where inhibition reaches its midpoint. As to `CCNc1c(C(N)=O)nnc2cc(-c3ccc(S(C)(=O)=O)cc3)ccc12`, the IC50 in data set [1] was determined as 0.055 µM. `CS(=O)(=O)c1ccc(-c2ccc3c(NC4CC4)c(C(N)=O)nnc3c2)cc1`: the IC50 in data set [1] is 0.052 µM; in [2], 0.049 µM. With `CC(C)Nc1c(C(N)=O)nnc2cc(-c3cnn(C)c3)ccc12`, the IC50 in [1] came out at 0.012 µM. The term EC50 denotes the concentration at which the effect is half-maximal. In the case of `C[C@@H](Nc1c(C(N)=O)nnc2cc(-c3ccncc3)ccc12)C1CC1`, in data set [3], the Drug uptake result is listed as “Active”. Also, the “inhibition (INH)” value in [4] was “Active”. For the same compound, the inhibition entry in data set [5] is “Active”. The Kp at 5 min in [6] stood at 1.5. In data set [7], the concentration for a half-maximal effect (EC50) stood at 0.062 µM. Moreover, the IC50 turned out to be 0.006 µM in data set [1] and 0.002 µM in data set [2]. Consider `CS(=O)(=O)c1ccc(-c2ccc3c(NC4CCOC4)c(C(N)=O)nnc3c2)cc1` (racemic), for which, in data set [1], the concentration for half-maximal inhibition (IC50) was determined as 0.053 µM. On to `CNC(=O)c1nnc2cc(-c3ccc(S(C)(=O)=O)cc3)ccc2c1NC(C)C`, for which, in data set [1], the IC50 worked out at 0.418 µM. Take `CC[C@@H](C)Nc1c(C(N)=O)nnc2cc(-c3ccc(S(C)(=O)=O)cc3)ccc12`: the concentration giving a half-maximal response (EC50) in data set [7] was 0.073 µM. Also, the IC50 was determined as 0.004 µM in data set [1] and 0.001 µM in data set [2]. `CC(C)Nc1c(C(N)=O)nnc2cc(N3CCN(C)CC3)ccc12`: in data set [1], the IC50 came to 0.059 µM. As for `CC(C)Nc1c(C(N)=O)nnc2cc(-c3ccc(S(C)(=O)=O)cc3)ccc12`, the IC50 in data set [8] amounted to 0.262 µM; in data set [9], 0.012 µM; in data set [1] it was 0.027 µM. Also, the concentration giving a half-maximal response (EC50) in data set [7] was 0.218 µM. `CNC(=O)c1nnc2cc(-c3ccc(S(C)(=O)=O)cc3)ccc2c1N[C@H](C)C1CC1`: the IC50 in data set [1] came to 0.247 µM. Consider `CS(=O)(=O)c1ccc(-c2ccc3c(Nc4ccccc4)c(C(N)=O)cnc3c2)cc1`, for which, in data set [2], the IC50 was determined as 0.781 µM.

With `Cc1c(-c2ccncc2)ccc2c(NC(C)C)c(C(N)=O)nnc12`, the IC50 in data set [1] stood at 2.51 µM; in [2], 3.2 µM. For the compound `CC(C)Nc1c(C(N)=O)nnc2ccc(-c3cnn(C)c3)cc12`, the IC50 in data set [1] stood at 0.425 µM. For the compound `CS(=O)(=O)c1ccc(-c2ccc3c(NCC4CC4)c(C(N)=O)nnc3c2)cc1`, in data set [1], the IC50 stood at 0.027 µM. As for `CS(=O)(=O)c1ccc(-c2ccc3c(NC4CCOCC4)c(C(N)=O)nnc3c2)cc1`, the IC50 in data set [1] came to 0.032 µM. On to `CS(=O)(=O)c1ccc(-c2ccc3c(N)c(C(N)=O)nnc3c2)cc1`, for which the IC50 in data set [1] came out at 0.298 µM.

For `NC(=O)c1nnc2cc(-c3ccncc3)ccc2c1NCCO`, the IC50 in data set [1] came out at 0.264 µM. Regarding `CC(C)Nc1c(C(N)=O)nnc2cc(-c3cnsc3)ccc12`, the EC50 in data set [7] is 0.29 µM. For the same compound, the IC50 in [1] amounted to 0.02 µM; in [2], 0.014 µM. For `NC(=O)c1nnc2cc(-c3ccncc3)ccc2c1NCCCO`, in data set [1], the IC50 was 0.162 µM.

With `CNc1c(C(N)=O)nnc2cc(-c3ccc(S(C)(=O)=O)cc3)ccc12`, in data set [1], the 50% inhibitory concentration (IC50) was 0.056 µM. Consider `CC(C)Nc1c(C(N)=O)nnc2cc(-c3cn[nH]c3)ccc12`, for which the half-maximal inhibitory concentration (IC50) in data set [1] was determined as 0.018 µM; in [2], 0.012 µM.
